Data on eight compounds can be found in ChEMBL document CHEMBL1811838, “Antimalarial activity of natural and synthetic prodiginines” (J Med Chem, 2011).

Data set [1] deals with Plasmodium yoelii. The data set is described as follows: Antimalarial activity Plasmodium yoelii infected in CF-1 mouse assessed as reduction of parasitemia at 25 mg/kg, po qd for 3 days administered 24 hrs after infection measured after 24 hrs last dose relative to control. The class given is functional. Also on record: scale not given: the % may be the effect or the level left. An outline of the steps: (§1)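 Female outbred CF-1 mice infected iv (tail vein) with 5 × 10^5 P. yoelii Kenya-infected erythrocytes. Groups of five given compound or vehicle alone by gavage in caprylic/capric triglyceride once daily for 3 days starting 24 h post-infection. One day after last dose, Giemsa-stained thin smears scored microscopically for % infected erythrocytes vs untreated controls. Group mean weight day 3 vs day 0. Smear-negative mice followed; parasite-free at 28 days counted cured.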

In data set [2] the test system is Plasmodium falciparum. The data set is described as follows: Antimalarial activity Plasmodium falciparum D6 after 72 hrs by SYBR Green I based fluorescence assay. Format: functional, organism-based. As to conditions: D6, 72 h. In short, it runs like this:
(§2)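 P. falciparum (D6 pansensitive; Dd2 MDR) cultured under standard conditions and grown 72 h with varying compound concentrations, chloroquine positive control or no drug, each condition in quadruplicate. Growth measured by SYBR Green I fluorescence with minor modifications; IC50 = concentration inhibiting growth by 50%.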

Data set [3] relates to Mus musculus. The data set is described as follows: Toxicity in Plasmodium yoelii infected CF-1 mouse assessed as weight loss at 25 mg/kg, po qd for 3 days relative to control. The class given is organism-based. Further details: dose 25 mg/kg, route oral. As to conditions: in vivo, 72 h. An outline of the steps:
(§3)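 Female outbred CF-1 mice were infected i.v. via the tail vein with 5 × 10^5 P. yoelii Kenya-infected erythrocytes, in groups of five. Compound or vehicle alone was given by gavage in caprylic/capric triglyceride once daily for 3 days, starting 24 h post-infection. One day after the last dose, Giemsa-stained thin smears were scored by microscopy for % parasitemia versus untreated controls. Group mean weight was recorded as day 3 versus day 0.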

In data set [4] the test system is Mus musculus. The data set is described as follows: Toxicity in Plasmodium yoelii infected CF-1 mouse assessed as weight loss at 5 mg/kg, po qd for 3 days relative to control. Also on record: dose 5 mg/kg, route oral. As to conditions: in vivo, 72 h. Format: organism-based. In short, it runs like this: as §3
A short description of data set [5]: Toxicity in C57BL/6J mouse splenic lymphocytes after 72 hrs by Alamar blue Assay. As to conditions: splenic lymphocyte. Format: cell-based. An outline of the steps: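 Splenic lymphocytes from C57BL/6J mice washed, then stimulated with 1 μg/mL concanavalin A in RPMI/10% FBS with 50 μM β-mercaptoethanol. Seeded at 2 × 10^5 cells/well with serially diluted compound for 72 h at 37 °C, 5% CO2. Resazurin added (final 10 μM) for another 24 h; fluorescence read at ex 560/em 590 nm.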
Background: Resazurin is reduced to fluorescent resorufin, in cell work by metabolically active cells.

Data set [6] deals with Plasmodium falciparum. The data set is described as follows: Antimalarial activity multidrug-resistant Plasmodium falciparum Dd2 after 72 hrs by SYBR Green I based fluorescence assay. Format: functional, organism-based. As to conditions: Dd2, 72 h. In short, it runs like this:
as §2

Data set [7] deals with Plasmodium yoelii. The data set is described as follows: Antimalarial activity Plasmodium yoelii infected in CF-1 mouse assessed as reduction of parasitemia at 5 mg/kg, po qd for 3 days administered 24 hrs after infection measured after 24 hrs last dose relative to control. Format: functional. Also on record: scale not given: the % may be the effect or the level left. An outline of the steps:
as §3

Data set [8] deals with Plasmodium yoelii. The data set is described as follows: Antimalarial activity Plasmodium yoelii infected in CF-1 mouse assessed as complete parasite clearance at 100 mg/kg, po qd for 3 days administered 24 hrs after infection measured after 24 hrs last dose. Also on record: dose 100 mg/kg. The class given is functional, organism-based. In short, it runs like this: as §1

Data set [9] concerns Mus musculus. The data set is described as follows: Toxicity in Plasmodium yoelii infected CF-1 mouse assessed as temporary weight loss at 100 mg/kg, po qd for 3 days. Format: organism-based. Also on record: dose 100 mg/kg, route oral. As to conditions: in vivo, 72 h. An outline of the steps:
as §1

Active and inactive are the calls of the source. The rule behind the calls is not given here. Bounds are passed on as bounds.

By IC50 is commonly meant the midpoint of a concentration-inhibition curve. In the case of `CCCCCCCCc1cc(CCC)c(/C=C2\N=C(c3ccc[nH]3)C=C2OC)[nH]1`, the Activity turned out to be 100% in [1], 92.4% in [3], 100.1% in data set [4] and 90% in data set [7]. The IC50 in [2] was 2.9 nM; in data set [5], less than 125 nM; in data set [6], 2.7 nM.

As for `COC1=CC(c2ccc[nH]2)=N/C1=C\c1[nH]c(Cc2ccc(Cl)cc2)cc1Cc1ccc(Cl)cc1`, the Activity in [1] was 100%; in data set [3], 102.5%; in data set [4] it was 107.5%; in [7] it was 92%. The values for the IC50 in [2], in data set [5] and in data set [6] were 6.1 nM, less than 125 nM and 4.8 nM, respectively.

Take `COC1=CC(c2ccc[nH]2)=N/C1=C\c1[nH]ccc1Cc1ccc(Cl)cc1`: the Activity in data set [1] is reported as 90%; in [3] it was 105%; in data set [4], 101.2%; in [7], 38%. Further, the IC50 in [2] is 65 nM; in [5], less than 125 nM; in data set [6], 81 nM.

Take `CCCc1cc(Cc2ccc(Cl)cc2)c(/C=C2\N=C(c3ccc[nH]3)C=C2OC)[nH]1`: the Activity came out at 100% in [1], 87.6% in [3], 102.9% in [4] and 94% in [7]. The IC50 in data set [2] was 3 nM; in data set [5] it was less than 125 nM; in data set [6], 2.6 nM.

In the case of `CCCc1cc(CCC2CCCCC2)c(/C=C2\N=C(c3ccc[nH]3)C=C2OC)[nH]1`, the Activity is on record as 100% in [1], 84.5% in [3], 101.5% in data set [4] and 97% in data set [7]. Also, the half-maximal inhibitory concentration (IC50) in [2] is 1.7 nM; in [5], less than 125 nM; in [6] it was 1.3 nM.

As for `CCC1CCCCCCCCC2=N/C(=C\c3[nH]c(-c4ccc[nH]4)cc3OC)C1=C2` (stereo not drawn) [METACYCLOPRODIGININE], the values for the Activity in [1] and in data set [9] were more than 99% and “Toxic”, respectively. Besides, the outcome in data set [8] was Active. The compound further came in with an IC50 in data set [2] of 1.7 nM.

For `CCCCCCc1cc(Cc2ccc(Cl)cc2)c(/C=C2\N=C(c3ccc[nH]3)C=C2OC)[nH]1`, the Activity in [1] is given as 100%; in data set [3], 96%; in data set [4], 100.3%; in data set [7], 99%. Besides, the IC50 is 2 nM in data set [2], less than 125 nM in data set [5] and 1.8 nM in [6].

Take `CCCCCCCCc1cc(Cc2ccc(Cl)cc2)c(/C=C2\N=C(c3ccc[nH]3)C=C2OC)[nH]1`: the Activity in [1] turned out to be 100%; in data set [3], 93.4%; in data set [4], 100.2%; in data set [7] it was 72%. The IC50 in [2] amounted to 16 nM; in [5], 1100 nM; in data set [6], 12 nM.
